According to paper PMC6714550 (Investigational new drugs, 2018):
Where two headings read alike, the source gives them in different places.

Assays:
[1] = test system: patients with imatinib refractory advanced GIST; assay: Safety and tolerability, DLT and MTD; conditions: schedule A, in combination with 400mg of imatinib
[2] = Plasma pharmacokinetics, cycle 1; type: in vivo, human
Procedure, shortened: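 Patients with advanced GIST took an oral pan-FGFR kinase inhibitor (test compound) once daily at escalating dose levels (25–125 mg), with a second oral tyrosine kinase inhibitor at 400 mg once daily, in 28-day cycles. Blood was sampled at prespecified cycle 1 timepoints. Plasma parent drug, partner drug and its active metabolite were measured by validated LC-MS/MS.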

advanced GIST = conditions: cited from earlier work
[3] = dose level −1 (BGJ398 50mg qd, imatinib 400mg qd), day 1, n=1
[4] = second and third line options in GIST

CCN1CCN(c2ccc(Nc3cc(N(C)C(=O)Nc4c(Cl)c(OC)cc(OC)c4Cl)ncn3)cc2)CC1 [BGJ398]
maximum tolerated dose (dose level −1) [1]: 50 mg | AUC (0–24h) ([2]; dose level 1 (BGJ398 75mg qd, imatinib 400mg qd), day 1, n=9, mean): 487 (32 – 1153) h x ng/mL | AUC (0–24h) ([2]; dose level 2 (BGJ398 100mg qd, imatinib 400mg qd), day 1, n=1): 309 h x ng/mL | AUC (0–24h) [2, 3]: 25 h x ng/mL | Tmax [2, 3]: 4 h | Tmax ([2]; human, plasma, oral): 5 h

Cc1ccc(NC(=O)c2ccc(CN3CCNCC3)cc2)cc1Nc1nccc(-c2cccnc2)n1 [CGP 74588]
Concentration of metabolite day 1 24hr ([2]; dose level 1 (BGJ398 75mg qd, imatinib 400mg qd), n=9, mean): 149 (56 – 395) ng/mL | Concentration of metabolite day 1 24hr ([2]; dose level 2 (BGJ398 100mg qd, imatinib 400mg qd), n=1): 1040 ng/mL | Concentration of metabolite day 1 24hr ([2]; dose level −1 (BGJ398 50mg qd, imatinib 400mg qd), n=3, mean): 54 (26 – 84) ng/mL | Concentration of metabolite day 1 24hr ([2]; dose level −2 (BGJ398 25mg qd, imatinib 400mg qd), n=3, mean): 131 (67 – 209) ng/mL

Cc1ccc(NC(=O)c2ccc(CN3CCN(C)CC3)cc2)cc1Nc1nccc(-c2cccnc2)n1 [imatinib]
objective response rate (advanced GIST; first-line, advanced GIST): approximately 50% | overall disease control rate (advanced GIST; first-line, advanced GIST): 80% | median progression free survival (advanced GIST; following initiation of imatinib therapy): 20–24 months | median PFS (advanced GIST; imatinib re-challenge): 1.8 months | median PFS, 95% CI (advanced GIST; imatinib re-challenge): 1.7–3.6 months

CNC(=O)c1cc(Oc2ccc(NC(=O)Nc3ccc(Cl)c(C(F)(F)F)c3)c(F)c2)ccn1 [regorafenib]
median PFS (advanced GIST; [4]): 4–6 months | response rate (advanced GIST; [4]): 4–7%

CCN(CC)CCNC(=O)c1c(C)[nH]c(/C=C2\C(=O)Nc3ccc(F)cc32)c1C [sunitinib]
median PFS (advanced GIST; [4]): 4–6 months | response rate (advanced GIST; [4]): 4–7%
